What was measured:
Cladosporium herbarum [1] = assay: Growth inhibition of Cladosporium herbarum at 0.07 mg after 72 hrs; format: functional; conditions: read-out: IZ
Outline: (§1)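 TLC bioautography with a given dose applied per spot. Plates were sprayed with Cladosporium herbarum spores (5 × 10^5 cfu) in 4% malt extract medium. Growth-inhibition zones were read after 72 h at 27 °C.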

Spodoptera littoralis = assay: Antifeedant activity against Spodoptera littoralis larvae at 10 ug/disk by disk-choice assay; format: functional
Outline: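 Disk-choice feeding test with fifth-instar Spodoptera littoralis larvae at 10 µg/disk. Read-out is FR50: treated area eaten divided by 50% of the untreated area, scored when half of the untreated area had been eaten.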

Artemia salina = assay: Toxicity against brine shrimp by lethality test; format: organism-based; conditions: in vivo
Cladosporium herbarum [2] = assay: Growth inhibition of Cladosporium herbarum at 0.05 mg after 72 hrs; format: functional; conditions: read-out: IZ; outline: as §1
Cladosporium herbarum [3] = assay: Growth inhibition of Cladosporium herbarum at 0.25 mg after 72 hrs; format: functional; conditions: read-out: IZ; outline: as §1

Structure (SMILES)	zone of inhibition at 70 µg/disc (Cladosporium herbarum [1])	FR50 (Spodoptera littoralis)	LC50 (Artemia salina)	zone of inhibition at 50 µg/disc (Cladosporium herbarum [2])	zone of inhibition at 250 µg/disc (Cladosporium herbarum [3])
COc1ccc(CCc2c(Cl)ccc(O)c2Cl)cc1Cl	12 mm	0.63	0.42 ppm	–	–
COc1ccc(CCc2c(Cl)ccc(O)c2Cl)cc1	–	–	0.44 ppm	22 mm	–
COc1ccc(CCc2c(Cl)cc(Cl)c(O)c2Cl)cc1Cl	–	–	1.71 ppm	0 mm	–
CC(=O)N1CCN(c2ccc(OC[C@H]3CO[C@](Cn4ccnc4)(c4ccc(Cl)cc4Cl)O3)cc2)CC1 [KETOCONAZOLE]	–	–	14.9 ppm	–	15 mm
Oc1ccc(CCc2c(Cl)cc(Cl)c(O)c2Cl)cc1Cl	20 mm	0.43	2.39 ppm	–	–

From ChEMBL document CHEMBL1141357, “Bioactive polychlorinated bibenzyls from the liverwort Riccardia polyclada” (J Nat Prod, 2007)
